Assay results from ChEMBL document CHEMBL4393735, “Molecular modelling, synthesis, and biological evaluations of a 3,5-disubstituted isoxazole fatty acid analogue as a PPARα-selective agonist” (Bioorg Med Chem, 2019).
Activity calls are given as the source filed them.

Legend:
Assay type in all cases: cell-based
[1] = target: T1, Peroxisome proliferator-activated receptor alpha (Homo sapiens) (UniProt Q07869); assay: Agonist activity at full length human FLAG-tagged GAL4-DBD fused PPARalpha LBD (168 to 468 residues) expressed in COS1 cells at 25 to 50 uM measured after 18 hrs by dual luciferase reporter gene assay
T1 sequence (whole entry): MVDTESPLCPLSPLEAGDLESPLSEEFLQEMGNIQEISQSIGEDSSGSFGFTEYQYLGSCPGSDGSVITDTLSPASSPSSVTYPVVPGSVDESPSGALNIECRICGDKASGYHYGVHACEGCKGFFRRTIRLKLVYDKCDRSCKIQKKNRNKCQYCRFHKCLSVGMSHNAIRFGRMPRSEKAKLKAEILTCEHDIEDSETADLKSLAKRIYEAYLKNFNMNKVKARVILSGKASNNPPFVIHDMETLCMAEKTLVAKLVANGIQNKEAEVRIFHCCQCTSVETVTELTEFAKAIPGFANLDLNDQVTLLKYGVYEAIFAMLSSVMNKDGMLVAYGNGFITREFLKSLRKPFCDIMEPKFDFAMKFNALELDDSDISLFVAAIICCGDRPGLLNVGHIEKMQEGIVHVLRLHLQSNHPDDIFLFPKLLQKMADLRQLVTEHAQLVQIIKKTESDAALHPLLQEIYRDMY
Procedure, shortened: (§1)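 COS-1 cells were transfected using Lipofectamine 2000 with GAL4-DBD–human NR-LBD plasmid, a 5×UAS-SV40 firefly luciferase reporter and pRL-CMV. After 6 h, cells were treated with 0, 25 or 50 μM in 0.1% DMSO (final) for 18 h. Firefly signal was normalized to Renilla, then to DMSO control and GAL4-only. Three biological replicates in quadruplicate, mean ± SEM, two-way ANOVA with Bonferroni.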

[2] = target: T2, Peroxisome proliferator-activated receptor alpha (Mus musculus) (UniProt P23204); assay: Agonist activity at PPARalpha in C57BL/6N mouse primary hepatocytes assessed as SREBF1 mRNA expression at 50 uM measured after 18 hrs by qRT-PCR analysis
T2 sequence (whole entry): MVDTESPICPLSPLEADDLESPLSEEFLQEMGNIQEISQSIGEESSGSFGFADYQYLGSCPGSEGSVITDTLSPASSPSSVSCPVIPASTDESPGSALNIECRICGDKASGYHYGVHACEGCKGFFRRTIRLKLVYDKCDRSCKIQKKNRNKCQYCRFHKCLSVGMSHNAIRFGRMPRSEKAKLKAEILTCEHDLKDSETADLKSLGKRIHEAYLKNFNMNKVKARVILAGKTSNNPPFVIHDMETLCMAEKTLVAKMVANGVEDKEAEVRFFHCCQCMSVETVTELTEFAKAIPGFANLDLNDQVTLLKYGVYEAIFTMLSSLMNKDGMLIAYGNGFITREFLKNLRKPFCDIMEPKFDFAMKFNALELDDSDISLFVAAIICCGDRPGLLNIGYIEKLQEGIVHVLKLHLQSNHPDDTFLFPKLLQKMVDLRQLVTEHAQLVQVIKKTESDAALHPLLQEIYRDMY
Procedure, shortened: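 Treatment for 18 h at 50 μM (or 1 μM for the 1 μM agents), DMSO vehicle. Harvested for qPCR. mRNA normalized to TBP by the comparative threshold method, expressed relative to DMSO control. Two biological replicates run in duplicate, mean ± SEM. Primary hepatocytes came from male C57BL/6N mice aged 7–8 weeks, isolated by portal-vein perfusion and digestion, seeded on collagen I and used on day 2. HuH-7 cells were kept in DMEM with 10% FBS and ITS.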

COS-1 = assay: Cytotoxicity against African green monkey COS1 cells assessed as reduction in cell viability at 10^-4 M by LDH release assay; conditions: chlorocebus aethiops, cos-1, 100 µM
Procedure, shortened: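 COS-1 cells were treated across the same concentration series as the GAL4 dose-response runs. Cytotoxicity was measured as LDH released into medium (absorbance 492/750 nm) and by XTT viability assay (absorbance 450/690 nm). Results expressed relative to control.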

[3] = target: T3, Oxysterols receptor LXR-beta (Homo sapiens) (UniProt P55055); assay: Agonist activity at full length human GAL4-DBD fused LXRbeta LBD (155 to 461 residues) expressed in COS1 cells at 25 to 50 uM measured after 18 hrs by dual luciferase reporter gene assay; procedure, shortened: as §1
T3 sequence (whole entry): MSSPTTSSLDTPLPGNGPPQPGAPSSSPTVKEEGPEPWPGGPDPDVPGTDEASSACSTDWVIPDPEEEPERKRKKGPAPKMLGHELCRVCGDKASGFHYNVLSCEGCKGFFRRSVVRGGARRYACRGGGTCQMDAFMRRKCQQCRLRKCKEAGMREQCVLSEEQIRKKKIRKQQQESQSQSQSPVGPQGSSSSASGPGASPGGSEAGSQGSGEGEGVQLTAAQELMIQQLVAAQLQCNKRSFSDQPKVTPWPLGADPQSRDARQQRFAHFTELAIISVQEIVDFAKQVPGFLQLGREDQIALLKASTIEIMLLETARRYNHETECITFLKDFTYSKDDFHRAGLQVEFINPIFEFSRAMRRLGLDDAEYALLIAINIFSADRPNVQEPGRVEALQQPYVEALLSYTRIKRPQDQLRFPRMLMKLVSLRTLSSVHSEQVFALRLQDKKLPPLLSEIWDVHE

Activity [1]: Active | Activity [2]: Active | Activity [3]: inactive
SMILES: CCCCCCCc1cc(CCCCCC(=O)O)no1
Activity (COS-1): Toxic
